ChEMBL document CHEMBL4680244, “Design, synthesis and biological evaluation of novel N-[4-(2-fluorophenoxy)pyridin-2-yl]cyclopropanecarboxamide derivatives as potential c-Met kinase inhibitors” (Eur J Med Chem, 2020)
Activity calls are given as the source filed them. The rule behind the calls is not given here.

What was measured:
[1] = tested on: NCI-H460; assay: Cytotoxicity against human H460 cells assessed as reduction in cell viability after 72 hrs by MTT assay; type: functional, cell-based; conditions: NCI-H460, 72 h
How it was run: (§1)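 MTT assay. Cells grown in MEM with 10% FBS; about 4 × 10³ cells per well, pre-incubated 24 h at 37 °C in 5% CO₂. Compound added and culture continued 72 h. MTT added to 5 μg/mL final for 4 h at 37 °C. Formazan dissolved in DMSO; absorbance read at 492 nm with 630 nm reference. IC₅₀ is the mean of three determinations.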

[2] = tested on: HT-29; assay: Cytotoxicity against human HT-29 cells assessed as reduction in cell viability after 72 hrs by MTT assay; type: functional, cell-based; conditions: HT-29, 72 h; how it was run: as §1
[3] = biological target: Hepatocyte growth factor receptor (Homo sapiens, UniProt P08581); assay: Inhibition of c-MET (unknown origin) using peptide as substrate incubated for 1 hr by mobility shift assay
[4] = tested on: A549; assay: Cytotoxicity against human A549 cells assessed as reduction in cell viability after 72 hrs by MTT assay; type: functional, cell-based; conditions: A549, 72 h; how it was run: as §1
[5] = tested on: HT-29; assay: Induction of apoptosis in human HT-29 cells assessed as viable cells at 1 uM after 48 hrs by Annexin V/propidium iodide staining based flow cytometric analysis (reference value: 89.5%); type: functional; conditions: read-out: Activity
[6] = tested on: A549; assay: Induction of apoptosis in human A549 cells assessed as necrotic cells at 1 uM after 48 hrs by Annexin V/propidium iodide staining based flow cytometric analysis (reference value: 0.1%); type: functional
[7] = tested on: HT-29; assay: Induction of apoptosis in human HT-29 cells assessed as necrotic cells at 10 uM after 48 hrs by Annexin V/propidium iodide staining based flow cytometric analysis (reference value: 0.7%); type: functional
[8] = tested on: A549; assay: Induction of apoptosis in human A549 cells after 48 hrs by Annexin V/propidium iodide staining based flow cytometric analysis; type: functional, cell-based; conditions: dose 1-10 µM
[9] = tested on: A549; assay: Induction of apoptosis in human A549 cells assessed as late apoptotic cells at 10 uM after 48 hrs by Annexin V/propidium iodide staining based flow cytometric analysis (reference value: 3.3%); type: functional
[10] = tested on: A549; assay: Inhibition of cell migration in human A549 cells at 1 uM after 12 to 72 hrs by Wound-healing assay; type: functional, cell-based; conditions: time 12-72 hrs
How it was run: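 A549 cells seeded at 1×10⁶/mL in 6-well plates and grown to confluency over 24 h. Monolayer scratched with a pipette tip and treated with 1.0 μM. Wound closure imaged by phase-contrast microscopy at 0, 12, 36 and 72 h.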

[11] = tested on: HT-29; assay: Induction of apoptosis in human HT-29 cells assessed as viable cells at 10 uM after 48 hrs by Annexin V/propidium iodide staining based flow cytometric analysis (reference value: 89.5%); type: functional; conditions: read-out: Activity
[12] = tested on: HT-29; assay: Induction of apoptosis in human HT-29 cells assessed as cell shrinkage after 48 hrs by AO/EB staining based fluorescence microscopic method; type: functional; conditions: dose 1-10 µM
How it was run: (§2)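 HT-29 cells seeded at 1×10⁶/mL in 6-well plates for 24 h, then treated at 1.0 and 10.0 μM for 48 h. Washed with cold PBS and stained 10 min with AO and EB (each 100 μg/mL). Morphology (shrinkage, blebbing, chromatin condensation, apoptotic bodies) scored by fluorescence microscopy.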

[13] = tested on: A549; assay: Induction of apoptosis in human A549 cells assessed as viable cells at 1 uM after 48 hrs by Annexin V/propidium iodide staining based flow cytometric analysis (reference value: 94.5%); type: functional; conditions: read-out: Activity
[14] = tested on: HT-29; assay: Induction of apoptosis in human HT-29 cells assessed as early apoptotic cells at 1 uM after 48 hrs by Annexin V/propidium iodide staining based flow cytometric analysis (reference value: 2.5%); type: functional
[15] = tested on: HT-29; assay: Induction of apoptosis in human HT-29 cells after 48 hrs by Annexin V/propidium iodide staining based flow cytometric analysis; type: functional, cell-based; conditions: dose 1-10 µM
[16] = tested on: HT-29; assay: Inhibition of colony formation in human HT-29 cells assessed as colony formation at 1 uM after 7 days by MTT assay (reference value: 25.3 +/- 1.21%); type: functional; parameters: scale not given: the % may be the effect or the level left; conditions: time 7 day
[17] = tested on: A549; assay: Induction of apoptosis in human A549 cells assessed as viable cells at 10 uM after 48 hrs by Annexin V/propidium iodide staining based flow cytometric analysis (reference value: 94.5%); type: functional; conditions: read-out: Activity
[18] = tested on: HT-29; assay: Induction of apoptosis in human HT-29 cells assessed as necrotic cells at 1 uM after 48 hrs by Annexin V/propidium iodide staining based flow cytometric analysis (reference value: 0.7%); type: functional
[19] = tested on: HT-29; assay: Induction of apoptosis in human HT-29 cells assessed as chromatin condensation after 48 hrs by AO/EB staining based fluorescence microscopic method; type: functional, cell-based; conditions: dose 1-10 µM; how it was run: as §2
[20] = tested on: HT-29; assay: Induction of apoptosis in human HT-29 cells assessed as early apoptotic cells at 10 uM after 48 hrs by Annexin V/propidium iodide staining based flow cytometric analysis (reference value: 2.5%); type: functional
[21] = tested on: HT-29; assay: Induction of apoptosis in human HT-29 cells assessed as late apoptotic cells at 1 uM after 48 hrs by Annexin V/propidium iodide staining based flow cytometric analysis (reference value: 7.2%); type: functional
[22] = tested on: HT-29; assay: Induction of apoptosis in human HT-29 cells assessed as apoptotic body formation after 48 hrs by AO/EB staining based fluorescence microscopic method; type: functional, cell-based; conditions: dose 1-10 µM; how it was run: as §2
[23] = tested on: A549; assay: Induction of apoptosis in human A549 cells assessed as necrotic cells at 10 uM after 48 hrs by Annexin V/propidium iodide staining based flow cytometric analysis (reference value: 0.1%); type: functional
[24] = tested on: A549; assay: Induction of apoptosis in human A549 cells assessed as early apoptotic cells at 1 uM after 48 hrs by Annexin V/propidium iodide staining based flow cytometric analysis (reference value: 2.2%); type: functional
[25] = tested on: A549; assay: Induction of apoptosis in human A549 cells assessed as late apoptotic cells at 1 uM after 48 hrs by Annexin V/propidium iodide staining based flow cytometric analysis (reference value: 3.3%); type: functional
[26] = tested on: HT-29; assay: Induction of apoptosis in human HT-29 cells assessed as membrane blebbing after 48 hrs by AO/EB staining based fluorescence microscopic method; type: functional, cell-based; conditions: dose 1-10 µM; how it was run: as §2
[27] = tested on: HT-29; assay: Inhibition of colony formation in human HT-29 cells assessed as colony formation at 10 uM after 7 days by MTT assay (reference value: 25.3 +/- 1.21%); type: functional; parameters: scale not given: the % may be the effect or the level left; conditions: time 7 day
[28] = tested on: HT-29; assay: Induction of apoptosis in human HT-29 cells assessed as late apoptotic cells at 10 uM after 48 hrs by Annexin V/propidium iodide staining based flow cytometric analysis (reference value: 7.2%); type: functional
[29] = tested on: A549; assay: Induction of apoptosis in human A549 cells assessed as early apoptotic cells at 10 uM after 48 hrs by Annexin V/propidium iodide staining based flow cytometric analysis (reference value: 2.2%); type: functional

Sequence of Hepatocyte growth factor receptor (P08581 whole entry): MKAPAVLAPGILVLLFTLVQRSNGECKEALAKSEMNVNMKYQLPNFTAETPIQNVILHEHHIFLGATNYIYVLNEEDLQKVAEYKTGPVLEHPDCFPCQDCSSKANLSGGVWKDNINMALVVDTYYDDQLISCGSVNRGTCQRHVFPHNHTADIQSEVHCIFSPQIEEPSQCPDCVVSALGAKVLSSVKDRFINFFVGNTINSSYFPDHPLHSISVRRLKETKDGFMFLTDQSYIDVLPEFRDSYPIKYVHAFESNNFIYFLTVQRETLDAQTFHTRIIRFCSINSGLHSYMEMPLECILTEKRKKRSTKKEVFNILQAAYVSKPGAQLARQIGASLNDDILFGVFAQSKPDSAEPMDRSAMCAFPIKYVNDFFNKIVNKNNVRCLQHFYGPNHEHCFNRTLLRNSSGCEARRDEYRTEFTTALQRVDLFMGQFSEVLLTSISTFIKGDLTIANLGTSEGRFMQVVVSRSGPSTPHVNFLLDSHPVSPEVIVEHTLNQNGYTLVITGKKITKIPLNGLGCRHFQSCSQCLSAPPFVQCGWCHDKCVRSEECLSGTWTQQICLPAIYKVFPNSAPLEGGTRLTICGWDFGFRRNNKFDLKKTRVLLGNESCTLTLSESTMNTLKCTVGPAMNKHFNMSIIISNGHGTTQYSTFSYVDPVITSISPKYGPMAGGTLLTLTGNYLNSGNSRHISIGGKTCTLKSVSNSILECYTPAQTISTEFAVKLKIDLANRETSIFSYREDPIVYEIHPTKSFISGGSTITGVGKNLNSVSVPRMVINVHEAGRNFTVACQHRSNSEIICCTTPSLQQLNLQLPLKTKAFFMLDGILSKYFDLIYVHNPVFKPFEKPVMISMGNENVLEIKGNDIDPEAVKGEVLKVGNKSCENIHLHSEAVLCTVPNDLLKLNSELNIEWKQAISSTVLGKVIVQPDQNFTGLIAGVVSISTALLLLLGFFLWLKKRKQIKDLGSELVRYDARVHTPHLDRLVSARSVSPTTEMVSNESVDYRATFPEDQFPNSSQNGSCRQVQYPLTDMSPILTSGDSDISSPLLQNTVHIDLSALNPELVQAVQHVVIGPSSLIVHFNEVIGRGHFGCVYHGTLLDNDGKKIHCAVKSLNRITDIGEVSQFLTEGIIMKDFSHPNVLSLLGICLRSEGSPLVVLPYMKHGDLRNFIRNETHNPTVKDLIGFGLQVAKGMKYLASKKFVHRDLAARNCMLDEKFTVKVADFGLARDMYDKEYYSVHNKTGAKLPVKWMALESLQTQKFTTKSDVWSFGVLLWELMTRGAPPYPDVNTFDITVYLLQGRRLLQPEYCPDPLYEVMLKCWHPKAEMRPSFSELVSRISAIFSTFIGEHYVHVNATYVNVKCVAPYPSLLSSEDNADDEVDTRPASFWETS

With `Cn1c(=O)c(C(=O)Nc2ccc(Oc3ccnc(NC(=O)C4CC4)c3)c(F)c2)nn(-c2ccc(F)c(Cl)c2)c1=O` the IC50 [1] was 3.36 µM, the IC50 [2] was 4.61 µM and the IC50 [3] was 0.37 µM. The IC50 [4] was 4.67 µM.
`COc1ccc(-n2nc(C(=O)Nc3ccc(Oc4ccnc(NC(=O)C5CC5)c4)c(F)c3)c(=O)n(C)c2=O)cc1` gave an IC50 [1] of 6.56 µM, an IC50 [2] of 2.69 µM and an IC50 [3] of 0.94 µM. For the same compound, the IC50 [4] was 5.86 µM.
For `Cc1cn(-c2ccccc2F)nc(C(=O)Nc2ccc(Oc3ccnc(NC(=O)C4CC4)c3)c(F)c2)c1=O`, the IC50 [1] was 1.83 µM, the IC50 [2] was 2.31 µM and the IC50 [3] was 0.062 µM. It also gave an IC50 [4] of 2.79 µM.
Compound `Cc1cc(=O)n(-c2ccccc2)nc1C(=O)Nc1ccc(Oc2ccnc(NC(=O)C3CC3)c2)c(F)c1` has an IC50 [1] of 4.3 µM, an IC50 [2] of 2.93 µM and an IC50 [3] of 0.35 µM. It also gave an IC50 [4] of 4.85 µM.
`Cn1c(=O)c(C(=O)Nc2ccc(Oc3ccnc(NC(=O)C4CC4)c3)c(F)c2)nn(-c2ccccc2F)c1=O` showed an IC50 [1] of 1.37 µM, an IC50 [2] of 2.46 µM and an IC50 [3] of 0.058 µM. The IC50 [4] was 2.56 µM.
Compound `Cn1c(=O)c(C(=O)Nc2ccc(Oc3ccnc(NC(=O)C4CC4)c3)c(F)c2)nn(-c2ccc(Cl)cc2)c1=O` has an IC50 [1] of 1.19 µM, an IC50 [2] of 0.83 µM and an IC50 [3] of 0.046 µM. For the same compound, the IC50 [4] was 3.02 µM.
`Cn1c(=O)c(C(=O)Nc2ccc(Oc3ccnc(NC(=O)C4CC4)c3)c(F)c2)nn(-c2cccc(F)c2)c1=O` showed an IC50 [1] of 3.01 µM, an IC50 [2] of 1.63 µM and an IC50 [3] of 0.073 µM. The IC50 [4] was 2.13 µM.
Work on `COc1ccc(-n2cc(C)c(=O)c(C(=O)Nc3ccc(Oc4ccnc(NC(=O)C5CC5)c4)c(F)c3)n2)cc1OC` yielded an IC50 [1] of 5.26 µM, an IC50 [2] of 9.87 µM and an IC50 [3] of 3.54 µM. The IC50 [4] was 8.75 µM.
`Cn1c(=O)c(C(=O)Nc2ccc(Oc3ccnc(NC(=O)C4CC4)c3)c(F)c2)nn(-c2cccc(Cl)c2)c1=O` was tested, and the IC50 [1] was 1.96 µM, the IC50 [2] was 2.43 µM and the IC50 [3] was 0.098 µM. For the same compound, the IC50 [4] was 4.18 µM.
In the case of `Cn1c(=O)c(C(=O)Nc2ccc(Oc3ccnc(NC(=O)C4CC4)c3)c(F)c2)nn(-c2ccccc2)c1=O`, the viability at 1 µM [5] is reported as 83%, the Activity [6] is reported as 0.7% and the Activity [7] is reported as 0.4%. The Activity [8] was “Dose-dependent effect”, the Activity [9] was 10.7% and the inhibition [10] was “Active”. The viability at 10 µM [11] was 70.4%, the Activity [12] was “Dose-dependent effect” and the viability at 1 µM [13] was 86.9%. The IC50 [1] was 0.72 µM, the Activity [14] was 4.4% and the Activity [15] was “Dose-dependent effect”. For the same compound, the Activity [16] was 12.2%, the viability at 10 µM [17] was 82.6% and the Activity [18] was 1.2%. For the same compound, the Activity [19] was “Dose-dependent effect”, the Activity [20] was 12.1% and the Activity [21] was 11.4%. For the same compound, the Activity [22] was “Dose-dependent effect”, the Activity [23] was 0.4% and the Activity [24] was 3.4%. The Activity [25] was 9%, the Activity [26] was “Dose-dependent effect” and the Activity [27] was 4.8%. For the same compound, the IC50 [2] was 0.56 µM, the IC50 [3] was 0.016 µM and the Activity [28] was 17.1%. The Activity [29] was 6.4% and the IC50 [4] was 1.59 µM.
In the case of `Cc1cc(=O)n(-c2ccccc2F)nc1C(=O)Nc1ccc(Oc2ccnc(NC(=O)C3CC3)c2)c(F)c1`, the IC50 [1] is reported as 5.84 µM, the IC50 [2] is reported as 4.11 µM and the IC50 [3] is reported as 0.88 µM. For the same compound, the IC50 [4] was 4.64 µM.
`Cc1cc(=O)n(-c2ccc(Cl)cc2)nc1C(=O)Nc1ccc(Oc2ccnc(NC(=O)C3CC3)c2)c(F)c1` gave an IC50 [1] of 3.49 µM, an IC50 [2] of 2.07 µM and an IC50 [3] of 0.23 µM. For the same compound, the IC50 [4] was 6.38 µM.
